This is an account of results in ChEMBL document CHEMBL1140208, “Selectivity and mechanism of action of a growth factor receptor-bound protein 2 SRC homology 2 domain binding antagonist” (J Med Chem, 2008).

Active and inactive are the calls of the source. The calls are words filed in the database; no cut-off is given here.

In assay [1] the test system is PC-3M. Description: (§1) Antimotility activity in human PC3M cells assessed as inhibition of HGF-stimulated cell migration after 24 hrs by Boyden chamber assay. It is filed as functional, cell-based. In a few lines: (§2)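 PC3M cells pretreated with compound 24 h, seeded 200,000 per modified Boyden chamber; migration stimulated with recombinant human HGF 50 ng/ml. Migrated cells counted by light microscopy in four fields (1 × 1.4 mm) per well, triplicate wells per condition; expressed as percent maximum, mean ± standard deviation; dose-response analysis.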

In assay [2] the target is Growth factor receptor-bound protein 2 (Homo sapiens) (UniProt P62993). Description: Binding affinity to human recombinant HGF-stimulated Grb2-SH2 in human SK-LMS1 cells at 3 uM by immunoblot analysis. Type of assay: cell-based. In a few lines:
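SK-LMS-1 cells serum-deprived 16 h, stimulated with recombinant human HGF 25 ng/ml for 20 min, lysed in cold non-ionic detergent buffer. Biotinylated ligand (3 μM) added to lysate, 1 h on ice; streptavidin beads added, 1 h at 4°C. Beads washed five times with lysis buffer at 150–500 mM NaCl; bound Grb2 detected by SDS-PAGE and anti-Grb2 immunoblot.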
(In western blotting, separated proteins are transferred to a membrane and probed.)

Assay [3] in a line: as §1. To be noted: PC-3M. It is filed as functional, cell-based. In outline: as §2
Assay [4] deals with Growth factor receptor-bound protein 2 (Homo sapiens) (UniProt P62993). Description: Binding affinity to human recombinant HGF-stimulated Grb2-SH3 in human SK-LMS1 cells assessed as presence of associated protein Nck2 at 3 uM by immunoblot analysis. It is filed as cell-based.
Assay [5] has the same target. Description: Binding affinity to human recombinant HGF-stimulated Grb2-SH3 in human SK-LMS1 cells assessed as presence of associated protein Nck1 at 3 uM by immunoblot analysis. It is filed as cell-based.
For assay [6] the target is unchanged. Description: Binding affinity to human recombinant HGF-stimulated Grb2-SH3 in human SK-LMS1 cells assessed as presence of associated protein Gab1 at 3 uM by immunoblot analysis. It is filed as cell-based.
Assay [7] shares this target. Description: Binding affinity to human recombinant HGF-stimulated Grb2-SH3 in human SK-LMS1 cells assessed as presence of associated protein Sos1 at 3 uM by immunoblot analysis. Type of assay: cell-based.
In assay [8] the target is Serine/threonine-protein kinase PAK 1 (Homo sapiens) (UniProt Q13153). Description: Inhibition of HGF-stimulated PAK1 activation in human PC3M cells at 1 uM after 16 hrs by immunoblot analysis. It is filed as cell-based. In outline: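 PC3M cells serum-deprived and treated 16 h with 1 μM compound or left untreated, then stimulated briefly with HGF (50 ng/mL) for various times. Lysates probed by immunoblot with anti-phospho-PAK1; anti-PAK1 served as loading control.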

The subject of assay [9] is PC-3M. Description: Inhibition of HGF-induced human PC3M cell migration assessed as reduction in actin bundle reorganization and membrane extension at 1 uM after 6 hrs by DAPI staining. Type of assay: functional, cell-based. In outline:
(§3)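 Cells in chamber slides serum-deprived ± 1 μM compound for 24 h, monolayer scratched with pipet tip, then incubated ± HGF 50 ng/ml (6 h) before fixation and permeabilization. Blocked with 5% BSA, stained overnight at 4°C with Alexa488-phalloidin for F-actin, nuclei counterstained with DAPI; lamellipodia at wound edge imaged by epifluorescence videomicroscopy.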

Assay [10] has as its target Serine/threonine-protein kinase PAK 1 (Homo sapiens) (UniProt Q13153). Description: Decrease in HGF-stimulated PAK1 nuclear translocation in human PC3M cells at 1 uM after 16 hrs by immunoblot analysis. It is filed as cell-based. In a few lines:
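PC3M cells treated with compound for 16 h; nuclear extracts prepared with high-salt buffer. PAK1 detected by SDS-PAGE and anti-PAK1 immunoblot, with anti-CREB immunoblot alongside.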

Assay [11] in a line: Selectivity ratio for streptavidin-coupled biotin-labeled Shc-SH2 to streptavidin-coupled biotin-labeled Grb2-SH2. In outline:
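Ratio of Shc-SH2 to Grb2-SH2 steady-state affinities, both measured by SPR on Neutravidin-captured biotinylated SH2 domains (Biacore T100, 25°C, PBS pH 7.4, inhibitors 1.25–1500 nM, 1:1 fit).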

A further assay deals with MDCK. Description: Inhibition of HGF-induced MDCK cell migration assessed as reduction in actin bundle reorganization and membrane extension at 1 uM after 6 hrs by DAPI staining. It is filed as functional, cell-based. To be noted: Canis lupus familiaris. In a few lines: as §3

Sequence of Growth factor receptor-bound protein 2 (Homo sapiens) (P62993 whole entry, looked up): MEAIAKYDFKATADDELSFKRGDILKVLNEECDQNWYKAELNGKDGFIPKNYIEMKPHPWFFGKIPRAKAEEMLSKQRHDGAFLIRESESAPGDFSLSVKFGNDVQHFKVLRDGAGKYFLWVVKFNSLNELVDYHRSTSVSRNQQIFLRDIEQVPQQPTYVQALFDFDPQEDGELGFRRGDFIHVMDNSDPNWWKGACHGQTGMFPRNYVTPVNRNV
Sequence of Serine/threonine-protein kinase PAK 1 (Homo sapiens) (Q13153 whole entry): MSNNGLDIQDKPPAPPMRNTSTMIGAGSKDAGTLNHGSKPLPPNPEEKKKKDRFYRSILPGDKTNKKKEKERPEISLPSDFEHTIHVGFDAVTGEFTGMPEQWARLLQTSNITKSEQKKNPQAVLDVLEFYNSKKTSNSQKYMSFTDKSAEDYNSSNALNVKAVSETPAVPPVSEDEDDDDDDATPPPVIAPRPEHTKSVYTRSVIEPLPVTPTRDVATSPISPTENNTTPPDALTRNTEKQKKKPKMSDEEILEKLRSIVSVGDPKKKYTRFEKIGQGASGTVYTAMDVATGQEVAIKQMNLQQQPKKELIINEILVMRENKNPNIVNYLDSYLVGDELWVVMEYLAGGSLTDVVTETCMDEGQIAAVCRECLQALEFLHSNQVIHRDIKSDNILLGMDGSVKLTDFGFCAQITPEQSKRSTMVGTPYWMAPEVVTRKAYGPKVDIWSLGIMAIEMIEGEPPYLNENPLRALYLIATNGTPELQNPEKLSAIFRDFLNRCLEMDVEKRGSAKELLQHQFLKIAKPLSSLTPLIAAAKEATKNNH

Turning to `NC(=O)C[C@H](NC(=O)C1(NC(=O)[C@H](Cc2ccc(O)cc2)NC(=O)C(=O)O)CCCCC1)C(=O)NCCCc1cccc2c(OC(=O)CCCCCNC(=O)CCCC[C@@H]3SC[C@@H]4NC(=O)N[C@@H]43)cccc12`, the outcome (with PC-3M [1]; in [2]) was inactive.
By IC50 is commonly meant the concentration needed to halve the response being measured. For the compound `NC(=O)C[C@H](NC(=O)C1(NC(=O)[C@H](Cc2ccc(C(C(=O)O)C(=O)O)cc2)NC(=O)C(=O)O)CCCCC1)C(=O)NCCCc1cccc2c(OC(=O)CCCCCNC(=O)CCCC[C@@H]3SC[C@@H]4NC(=O)N[C@@H]43)cccc12`, the half-maximal inhibitory concentration (IC50) in [3] was determined as 14 nM. Moreover, the outcome in assay [2], in [4], in [5], in assay [6] and in [7] was Active.
With `NC(=O)C[C@H](NC(=O)C1(NC(=O)[C@H](Cc2ccc(C(C(=O)O)C(=O)O)cc2)NC(=O)C(=O)O)CCCCC1)C(=O)NCCCc1cccc2ccccc12`, the outcome (in assay [8]; in the assay on PC-3M [9]; in assay [10]; with MDCK) was Active. Also, the Ratio in assay [11] turned out to be 65.
Consider `NC(=O)C[C@H](NC(=O)C1(NC(=O)[C@H](Cc2ccc(C(C(=O)O)C(=O)O)cc2)NC(=O)C(=O)O)CCCCC1)C(=O)NCCCc1cccc2c(O)cccc12`, for which the Ratio in assay [11] is 101.
